Test results: paper PMC8883152 (Translational Vision Science & Technology, 2022)

What was measured:
Assay type in all cases: in vivo, C57BL/6 mice
[1] = test system: Dex-induced OHT mouse model; assay: IOP in dexamethasone-induced ocular hypertension mouse model; conditions: HL3501 0.04% BID, latanoprost 0.005% QD, or both
In short: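 IOP was read with a rebound tonometer on days 0, 1, 3, 5, 7, 10, 14, 17 and 21 in male C57BL/6 mice. Ocular hypertension was pre-induced by 0.1% dexamethasone (20 µL/eye, three times daily, 2 weeks; maintained throughout). Drops were test compound 0.04% BID, latanoprost 0.005% QD, or both 5 min apart, for 21 days. Groups had 8–10 mice. Basal IOP was taken before dexamethasone.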

[2] = test system: Dex-induced OHT mouse model; assay: Electroretinography; conditions: day 21, compared with vehicle-treated group
In short: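 Male C57BL/6 mice (11 weeks) received 0.1% dexamethasone eye drops (20 µL/eye) in both eyes three times daily for 2 weeks, continued through dosing. Test compound (0.04% BID), latanoprost (0.005% QD) or both were then given topically for 21 days, doses 5 min apart. ERG was run on both eyes of dark-adapted anaesthetised mice on days 0 and 21. A single white 0.3 log cd·s/m2 flash was used, and b-wave amplitude was measured.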

[3] = test system: fibronectin and α-SMA expression in the TM; conditions: after 21 days treatment
In short: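 Eye sections from dexamethasone-induced hypertensive C57BL/6 mice (21 days of topical dosing) were used. Sections were incubated overnight at room temperature with fibronectin and α-SMA antibodies (1:200) and washed in 0.1 M PBST. Fluorescent secondary antibodies (1:500) were applied for 1 h. Sections were DAPI-counterstained and imaged by fluorescence microscopy focused on the trabecular meshwork.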

RGCs = assay: Hematoxylin and eosin staining of retinal sections; conditions: after 21 days treatment, H&E retinal cross-sections
In short: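 In dexamethasone-induced hypertensive C57BL/6 mice treated topically for 21 days, eyes were enucleated after euthanasia and fixed in 10% formalin for 24 h. They were paraffin-embedded and sectioned. Retinal sections were stained with hematoxylin (0.1% plus 10% ammonium) for 3–5 min, then 1% eosin Y for 1 min. Slides were dehydrated through ethanol and xylene and scanned to assess RGCs.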

[4] = test system: MMP-2/TIMP-2 and MMP-9/TIMP-1 ratios; conditions: retinal extracts, normalized to α-tubulin
In short: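 Three mice per group were used (dexamethasone-induced hypertension, 21 days of topical dosing). Retinas were homogenised in RIPA buffer (pH 8.0) and centrifuged at 14,000g for 30 min at 4°C. Protein (10 µg/lane) was run on 10% SDS-PAGE and blotted. Membranes were probed overnight at room temperature for MMP-2, MMP-9, TIMP-1 and TIMP-2. Bands were detected by ECL densitometry and normalised to α-tubulin, and MMP-2/TIMP-2 and MMP-9/TIMP-1 ratios were calculated.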

Q: With CC(C)OC(=O)CCC/C=C\C[C@@H]1[C@@H](CC[C@@H](O)CCc2ccccc2)[C@H](O)C[C@@H]1O [Latanoprost, latanoprost] as the compound, how does the “IOP effect over 3 weeks in Dex-induced OHT mouse model (in words)” value [1] read?
A: The value was “consistent IOP-lowering effect”.

Q: What about the “b-wave values on day 21 (in words)” value [2] of the same compound?
A: The value was “did not decrease as much”.

Q: What about the “Fibronectin and α-SMA expression in the TM compared with vehicle (in words)” value [3] of the same compound?
A: Its value is “suppressed”.

Q: And the “RGC loss (in words)” value (RGCs)?
A: Its value is “less affected by RGC loss”.

Q: And the “MMP-2/TIMP-2 ratio (in words)” value [4]?
A: The value was “increased”.

Q: And the “MMP-9/TIMP-1 ratio (in words)” value [4]?
A: Its value is “increased”.
